Measurements published in paper PMC4752335 (European journal of medicinal chemistry, 2015).

Tests used:
ovine COX-1 = molecular target: T1, ovine COX-1 (Ovis aries, UniProt P05979); assay: In vitro COX assay; format: biochemical; settings: for increase in potency toward COX-1: compared to 10a; for decrease in potency toward COX-1: compared to 10r
T1 sequence (P05979 25-600): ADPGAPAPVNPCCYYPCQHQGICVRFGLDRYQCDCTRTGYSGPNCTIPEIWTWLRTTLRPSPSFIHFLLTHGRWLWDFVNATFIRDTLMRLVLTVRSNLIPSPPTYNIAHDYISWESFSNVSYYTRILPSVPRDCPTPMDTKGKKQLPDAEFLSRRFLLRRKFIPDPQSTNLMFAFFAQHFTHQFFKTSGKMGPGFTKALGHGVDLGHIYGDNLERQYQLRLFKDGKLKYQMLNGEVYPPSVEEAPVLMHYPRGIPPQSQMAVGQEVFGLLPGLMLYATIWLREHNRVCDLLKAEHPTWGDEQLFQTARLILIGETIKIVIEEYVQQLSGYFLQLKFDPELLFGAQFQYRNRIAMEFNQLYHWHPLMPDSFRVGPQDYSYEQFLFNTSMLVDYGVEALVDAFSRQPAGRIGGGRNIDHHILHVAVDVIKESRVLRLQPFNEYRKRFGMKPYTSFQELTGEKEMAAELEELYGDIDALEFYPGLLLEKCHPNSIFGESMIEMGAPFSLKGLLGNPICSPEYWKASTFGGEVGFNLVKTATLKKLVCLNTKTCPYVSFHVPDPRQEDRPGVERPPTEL

rat brain FAAH = molecular target: T2, rat brain FAAH (Rattus norvegicus, UniProt P97612); assay: In vitro rat FAAH radiometric assay; format: biochemical
T2 sequence (P97612 1-579): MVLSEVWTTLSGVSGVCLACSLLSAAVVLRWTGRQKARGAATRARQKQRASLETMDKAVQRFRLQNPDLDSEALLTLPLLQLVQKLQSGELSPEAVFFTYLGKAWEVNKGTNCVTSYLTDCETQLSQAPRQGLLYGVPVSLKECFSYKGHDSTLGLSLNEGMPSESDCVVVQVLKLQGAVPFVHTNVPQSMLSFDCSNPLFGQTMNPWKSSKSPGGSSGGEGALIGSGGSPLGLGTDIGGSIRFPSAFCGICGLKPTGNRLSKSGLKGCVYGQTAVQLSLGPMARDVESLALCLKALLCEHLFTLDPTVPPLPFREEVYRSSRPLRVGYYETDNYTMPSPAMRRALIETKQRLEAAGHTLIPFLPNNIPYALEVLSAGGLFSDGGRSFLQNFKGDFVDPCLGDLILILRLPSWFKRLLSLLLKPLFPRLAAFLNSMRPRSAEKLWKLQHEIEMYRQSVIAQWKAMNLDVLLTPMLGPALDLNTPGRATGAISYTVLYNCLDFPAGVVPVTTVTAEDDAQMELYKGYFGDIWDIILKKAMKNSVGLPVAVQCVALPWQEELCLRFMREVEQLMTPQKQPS

[1] = test system: panel of >90 biologically relevant receptors, enzymes and ion channels; settings: cited from earlier work
FAAH and COX = settings: mice; cited from earlier work
mouse models of IBD = settings: cited from earlier work
human recombinant COX-2 = molecular target: T3, human recombinant COX-2 (Homo sapiens, UniProt P35354); assay: In vitro COX assay; format: biochemical; settings: compared to 10r
T3 sequence (P35354 18-604): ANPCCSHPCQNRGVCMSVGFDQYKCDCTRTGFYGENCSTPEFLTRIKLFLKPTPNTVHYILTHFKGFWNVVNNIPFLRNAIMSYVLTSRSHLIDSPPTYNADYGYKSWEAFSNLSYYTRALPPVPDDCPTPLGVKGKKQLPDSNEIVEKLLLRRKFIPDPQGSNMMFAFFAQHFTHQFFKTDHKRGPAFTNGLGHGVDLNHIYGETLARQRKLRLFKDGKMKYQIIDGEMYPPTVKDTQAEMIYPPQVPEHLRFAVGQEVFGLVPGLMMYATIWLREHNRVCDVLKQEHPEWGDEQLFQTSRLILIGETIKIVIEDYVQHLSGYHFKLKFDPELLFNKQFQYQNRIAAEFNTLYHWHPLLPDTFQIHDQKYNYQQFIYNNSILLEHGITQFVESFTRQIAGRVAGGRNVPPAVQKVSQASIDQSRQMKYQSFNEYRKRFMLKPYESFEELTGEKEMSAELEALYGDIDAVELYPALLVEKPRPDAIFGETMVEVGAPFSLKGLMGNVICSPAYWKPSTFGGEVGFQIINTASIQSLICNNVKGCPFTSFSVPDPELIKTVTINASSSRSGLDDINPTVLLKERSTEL

[2] = test system: panel of >90 biologically relevant receptors, enzymes and ion channels; assay: Off-target panel of >90 biologically relevant targets; settings: Table S1
[3] = test system: COX products (6-keto-PGF1α, TXB2) and FAAH substrate OEA in plasma; format: in vivo; settings: mice, 1 mg/kg intravenous, 1 h, vs vehicle
Procedure, shortened: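 Mice, randomised in groups of 6 and handled blind, were decapitated under anaesthesia 1 h after a 1 mg/kg intravenous dose. Heparinised cardiac blood (0.3 mL) was spun at 2000×g for 30 min to give plasma. OEA was extracted with cold acetone containing [²H₄]-OEA and quantified by LC/MS (MRM) against a 1 nM–10 µM calibration curve. 6-keto-PGF1α and […] were measured by ELISA kit. Values are mean ± s.e.m. (n=6), compared with vehicle by two-tailed Student's t test.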

CC(C(=O)O)c1ccc(-c2cccc(OC(=O)NC3CCC3)c2)c(F)c1 (racemic) [Compound 10c, (±)-2-[4-[3-(cyclobutylcarbamoyloxy)phenyl]-3-fluoro-phenyl]propanoic acid]
increase in potency toward COX-1 (ovine COX-1): 10 fold | loss in potency against FAAH (rat brain FAAH; compared to 10a): 10 fold

CC(C(=O)O)c1ccc(-c2cccc(OC(=O)NCC3CCCCC3)c2)c(F)c1 (racemic) [Compound 10e, (±)-2-[4-[3-(cyclohexylmethylcarbamoyloxy)phenyl]-3-fluoro-phenyl]propanoic acid]
increase in potency toward COX-1 (ovine COX-1): 10 fold | increase in potency toward FAAH (rat brain FAAH; compared to 10a): 23 fold

CC(C(=O)O)c1ccc(-c2cccc(OC(=O)NCCC3CCCCC3)c2)c(F)c1 (racemic) [Compound 10f, (±)-2-[4-[3-(2-cyclohexylethylcarbamoyloxy)phenyl]-3-fluoro-phenyl]propanoic acid]
increase in potency toward COX-1 (ovine COX-1): 50 fold | increase in potency toward FAAH (rat brain FAAH; compared to 10a): 400 fold

CC(C(=O)O)c1ccc(-c2cccc(OC(=O)NCc3ccccc3)c2)c(F)c1 (racemic) [Compound 10j, (±)-2-[4-[3-(benzylcarbamoyloxy)phenyl]-3-fluoro-phenyl]propanoic acid]
increase in potency toward FAAH (rat brain FAAH; compared to 10i): 10 fold

CCCCCCNC(=O)Oc1cccc(-c2ccc(C(C)C(=O)O)cc2F)c1 (racemic) [Compound 10r, (±)-2-[3-fluoro-4-[3-(hexylcarbamoyloxy)phenyl]phenyl]propanoic acid]
off-target activities on a panel of >90 biologically relevant targets [1]: no off-target activities | engagement of intended targets after oral administration (FAAH and COX): effectively engages its intended targets | anti-inflammatory effects in mouse models of IBD (mouse models of IBD): profound anti-inflammatory effects | COX-dependent gastric toxicity (mouse models of IBD; mouse): without causing COX-dependent gastric toxicity

CCCCCCNC(=O)Oc1cccc(-c2ccc(C(C)CO)cc2F)c1 (racemic) [Compound 12, (±)-[3-[2-fluoro-4-(2-hydroxy-1-methyl-ethyl)phenyl]phenyl] N-hexylcarbamate]
decrease in potency toward COX-1 (ovine COX-1): 100 fold | increase in potency toward FAAH (rat brain FAAH; compared to 10r): 10 fold

CCCCCCNC(=O)Oc1ccccc1-c1ccc(C(C)C(=O)O)cc1F (racemic) [Compound 15a, (±)-2-[3-fluoro-4-[2-(hexylcarbamoyloxy)phenyl]phenyl]propanoic acid]
decrease in potency toward COX-1 (ovine COX-1): 60 fold | decrease in potency toward FAAH (rat brain FAAH; compared to 10r): 70 fold

CCCCCCNC(=O)Oc1cccc(-c2ccc(C(C)C(=O)O)cc2C(F)(F)F)c1 (racemic) [Compound 29c, (±)-2-[4-[3-(hexylcarbamoyloxy)phenyl]-3-(trifluoromethyl)phenyl]propanoic acid]
increase in potency toward FAAH (rat brain FAAH; compared to 10r): 6 fold | increase in potency toward COX-2 (human recombinant COX-2): 2 fold

CCCCCCNC(=O)Oc1cccc(-c2ccc(C(C)C(=O)O)cc2)c1 (racemic) [Compound 29e, (±)-2-[4-[3-(hexylcarbamoyloxy)phenyl]phenyl]propanoic acid]
increase in potency toward FAAH (rat brain FAAH; compared to 10r): 10 fold

CCCCCCNC(=O)Oc1cccc(-c2ccc([C@H](C)C(=O)O)cc2F)c1 [(+)-10r, (+)-2-[3-fluoro-4-[3-(hexylcarbamoyloxy)phenyl]phenyl]propanoic acid]
off-target activities on a panel of >90 biologically relevant receptors, enzymes (including NAAA) and ion channels [2]: no off-target activities | plasma level of 6-keto-PGF1α (stable metabolite of prostacyclin) [3]: lowered | plasma level of TXB2 (stable metabolite of TXA2) [3]: lowered | plasma level of the FAAH substrate OEA [3]: increased

CCCCCCNC(=O)Oc1cccc(-c2ccc(CC(=O)O)cc2F)c1 [Compound 18b, 2-[3-fluoro-4-[3-(hexylcarbamoyloxy)phenyl]phenyl]acetic acid]
decrease in potency toward COX-1 (ovine COX-1): 180 fold | decrease in potency toward FAAH (rat brain FAAH; compared to 10r): 2 fold

CCCCCCNC(=O)Oc1cccc(-c2ccc(C(=O)O)cc2F)c1 [Compound 21c, 3-fluoro-4-[3-(hexylcarbamoyloxy)phenyl]benzoic acid]
decrease in potency toward FAAH (rat brain FAAH; compared to 10r): 3 fold
